Test results from ChEMBL document CHEMBL1146459, “Production of biologically active taxoids by a callus culture of Taxus cuspidata” (2004).

Experiments:
[1] = tested on: A549; test: Growth inhibition of human A549 cells after 48 hrs by SRB assay; type: functional; conditions: A549, 48 h
[2] = tested on: SK-OV-3; test: Growth inhibition of human SKOV3 cells after 48 hrs by SRB assay; type: functional; conditions: SK-OV-3, 48 h
[3] = Reversal of multidrug resistance in human 2780AD cells assessed as [3H]vincristine accumulation at 1 ug/mL after 2 hrs relative to control; type: functional, A2780 ADR
Outline: (§1)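 Multidrug-resistant human ovarian cancer 2780AD cells were exposed to taxoids at 0.1, 1 or 10 µg/mL. Radiolabelled vincristine accumulated in the cells was measured as dpm/well, using means of triplicate determinations. Results are expressed as % of vincristine accumulated relative to the control experiment. They were also scored on a seven-level index according to the range of relative accumulation.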

[4] = Reversal of multidrug resistance in human 2780AD cells assessed as [3H]vincristine accumulation at 0.1 ug/mL after 2 hrs relative to control; type: functional, A2780 ADR; outline: as §1
[5] = tested on: KM12; test: Growth inhibition of human KM12 cells after 48 hrs by SRB assay; type: functional; conditions: KM12, 48 h
[6] = tested on: LOX IMVI; test: Growth inhibition of human LOXIMVI cells after 48 hrs by SRB assay; type: functional
[7] = tested on: U-251; test: Growth inhibition of human U251 cells after 48 hrs by SRB assay; type: functional; conditions: U-251, 48 h
[8] = tested on: SF-539; test: Growth inhibition of human SF539 cells after 48 hrs by SRB assay; type: functional; conditions: SF-539, 48 h
[9] = Reversal of multidrug resistance in human 2780AD cells assessed as [3H]vincristine accumulation at 0.1 ug/mL after 2 hrs relative to verapamil; type: functional, A2780 ADR
[10] = tested on: SNB-78; test: Growth inhibition of human SNB78 cells after 48 hrs by SRB assay; type: functional; conditions: SNB-78, 48 h
[11] = tested on: MKN-74; test: Growth inhibition of human MKN74 cells after 48 hrs by SRB assay; type: functional; conditions: MKN-74, 48 h
[12] = Reversal of multidrug resistance in human 2780AD cells assessed as [3H]vincristine accumulation at 10 ug/mL after 2 hrs relative to control; type: functional, A2780 ADR; outline: as §1
[13] = tested on: SNB-75; test: Growth inhibition of human SNB75 cells after 48 hrs by SRB assay; type: functional; conditions: SNB-75, 48 h
[14] = Growth inhibition of human HBC4 cells after 48 hrs by SRB assay; type: functional; conditions: HBC4, 48 h
[15] = tested on: ACHN; test: Growth inhibition of human ACHN cells after 48 hrs by SRB assay; type: functional
[16] = tested on: OVCAR-8; test: Growth inhibition of human OVCAR8 cells after 48 hrs by SRB assay; type: functional; conditions: OVCAR-8, 48 h
[17] = tested on: MCF7; test: Growth inhibition of human MCF7 cells after 48 hrs by SRB assay; type: functional; conditions: MCF7, 48 h
[18] = tested on: MKN-45; test: Growth inhibition of human MKN45 cells after 48 hrs by SRB assay; type: functional; conditions: MKN-45, 48 h
[19] = tested on: OVCAR-5; test: Growth inhibition of human OVCAR5 cells after 48 hrs by SRB assay; type: functional; conditions: OVCAR-5, 48 h
[20] = tested on: SF-295; test: Growth inhibition of human SF295 cells after 48 hrs by SRB assay; type: functional; conditions: SF-295, 48 h
[21] = tested on: SF-268; test: Growth inhibition of human SF268 cells after 48 hrs by SRB assay; type: functional; conditions: SF-268, 48 h
[22] = tested on: HCC 2998; test: Growth inhibition of human HCC2998 cells after 48 hrs by SRB assay; type: functional; conditions: HCC 2998, 48 h
[23] = read-out: LC50 (the source's name)
[24] = read-out: pLC50 (the source's name) (converted)

SMILES: C=C1[C@@H](OC(C)=O)CC[C@@]2(C)C[C@H](OC(C)=O)C3=C(C)C[C@H](OC(=O)C(C)CC)[C@@H]([C@@H](OC(C)=O)[C@H]12)C3(C)C (some centres not stated)
- GI50 ([1]; read-out: GI50): 30 µM
- CC50 [1, 23]: > 100 µM
- TGI ([1]; read-out: TGI): > 100 µM
- GI50 ([1]; read-out: pGI50 (converted)): 30.2 µM
- CC50 [1, 24]: 100 µM
- TGI ([1]; read-out: pTGI (converted)): 100 µM
- GI50 ([2]; read-out: GI50): 68 µM
- CC50 [2, 23]: > 100 µM
- TGI ([2]; read-out: TGI): > 100 µM
- GI50 ([2]; read-out: pGI50 (converted)): 69.2 µM
- CC50 [2, 24]: 100 µM
- TGI ([2]; read-out: pTGI (converted)): 100 µM
- Activity [3]: 256%
- Activity [4]: 111%
- GI50 ([5]; read-out: GI50): 42 µM
- CC50 [5, 23]: > 100 µM
- TGI ([5]; read-out: TGI): > 100 µM
- GI50 ([5]; read-out: pGI50 (converted)): 41.7 µM
- CC50 ([5]; read-out: pLC50 (converted)): > 100 µM
- TGI ([5]; read-out: pTGI (converted)): 100 µM
- GI50 ([6]; read-out: GI50): 35 µM
- CC50 [6, 23]: > 100 µM
- TGI ([6]; read-out: TGI): > 100 µM
- GI50 ([6]; read-out: pGI50 (converted)): 34.7 µM
- CC50 [6, 24]: 100 µM
- TGI ([6]; read-out: pTGI (converted)): 100 µM
- GI50 ([7]; read-out: GI50): 36 µM
- CC50 [7, 23]: > 100 µM
- TGI ([7]; read-out: TGI): > 100 µM
- GI50 ([7]; read-out: pGI50 (converted)): 36.3 µM
- CC50 [7, 24]: 100 µM
- TGI ([7]; read-out: pTGI (converted)): 100 µM
- GI50 ([8]; read-out: GI50): 45 µM
- CC50 [8, 23]: > 100 µM
- TGI ([8]; read-out: TGI): > 100 µM
- GI50 ([8]; read-out: pGI50 (converted)): 44.7 µM
- CC50 [8, 24]: 100 µM
- TGI ([8]; read-out: pTGI (converted)): 100 µM
- Activity [9]: 95%
- GI50 ([10]; read-out: GI50): 50 µM
- CC50 [10, 23]: > 100 µM
- TGI ([10]; read-out: TGI): > 100 µM
- GI50 ([10]; read-out: pGI50 (converted)): 50.1 µM
- TGI ([10]; read-out: pTGI (converted)): 100 µM
- GI50 ([11]; read-out: GI50): 30 µM
- CC50 [11, 23]: > 100 µM
- TGI ([11]; read-out: TGI): > 100 µM
- GI50 ([11]; read-out: pGI50 (converted)): 30.2 µM
- CC50 [11, 24]: 100 µM
- TGI ([11]; read-out: pTGI (converted)): 100 µM
- Activity [12]: 701%
- CC50 [13, 23]: > 100 µM
- TGI ([13]; read-out: TGI): 55 µM
- GI50 ([13]; read-out: pGI50 (converted)): 8.91 µM
- CC50 [13, 24]: 100 µM
- TGI ([13]; read-out: pTGI (converted)): 55 µM
- GI50 ([14]; read-out: GI50): 72 µM
- CC50 [14, 23]: > 100 µM
- TGI ([14]; read-out: TGI): > 100 µM
- GI50 ([14]; read-out: pGI50 (converted)): 72.4 µM
- CC50 [14, 24]: 100 µM
- TGI ([14]; read-out: pTGI (converted)): 100 µM
- GI50 ([15]; read-out: GI50): 28 µM
- CC50 [15, 23]: > 100 µM
- TGI ([15]; read-out: TGI): > 100 µM
- GI50 ([15]; read-out: pGI50 (converted)): 28.2 µM
- CC50 [15, 24]: 100 µM
- TGI ([15]; read-out: pTGI (converted)): 100 µM
- GI50 ([16]; read-out: GI50): 37 µM
- CC50 [16, 23]: > 100 µM
- TGI ([16]; read-out: TGI): > 100 µM
- GI50 ([16]; read-out: pGI50 (converted)): 37.2 µM
- TGI ([16]; read-out: pTGI (converted)): 100 µM
- GI50 ([17]; read-out: GI50): 24 µM
- CC50 [17, 23]: > 100 µM
- TGI ([17]; read-out: TGI): 93 µM
- GI50 ([17]; read-out: pGI50 (converted)): 24 µM
- CC50 ([17]; read-out: pLC50 (converted)): > 100 µM
- TGI ([17]; read-out: pTGI (converted)): 93.3 µM
- GI50 ([18]; read-out: GI50): 27 µM
- CC50 [18, 23]: > 100 µM
- TGI ([18]; read-out: TGI): > 100 µM
- GI50 ([18]; read-out: pGI50 (converted)): 26.9 µM
- CC50 [18, 24]: 100 µM
- TGI ([18]; read-out: pTGI (converted)): 100 µM
- GI50 ([19]; read-out: GI50): 48 µM
- CC50 [19, 23]: > 100 µM
- TGI ([19]; read-out: TGI): > 100 µM
- GI50 ([19]; read-out: pGI50 (converted)): 47.9 µM
- TGI ([19]; read-out: pTGI (converted)): 100 µM
- GI50 ([20]; read-out: GI50): 21 µM
- CC50 [20, 23]: > 100 µM
- TGI ([20]; read-out: TGI): > 100 µM
- GI50 ([20]; read-out: pGI50 (converted)): 21.4 µM
- TGI ([20]; read-out: pTGI (converted)): 100 µM
- GI50 ([21]; read-out: GI50): 74 µM
- CC50 [21, 23]: > 100 µM
- TGI ([21]; read-out: TGI): > 100 µM
- GI50 ([21]; read-out: pGI50 (converted)): 74.1 µM
- CC50 [21, 24]: 100 µM
- TGI ([21]; read-out: pTGI (converted)): 100 µM
- GI50 ([22]; read-out: GI50): 27 µM
- CC50 [22, 23]: > 100 µM
- TGI ([22]; read-out: TGI): > 100 µM
- GI50 ([22]; read-out: pGI50 (converted)): 27.5 µM
- CC50 [22, 24]: 100 µM
- TGI ([22]; read-out: pTGI (converted)): 100 µM
